The test system of assay [1] is Trypanosoma brucei rhodesiense. The experiment in a line: Antitrypanosomal activity against Trypanosoma brucei rhodesiense trypomastigotes. Type of assay: functional. The conditions noted are these: read-out: ED50 (the source's name). The gist of the method:
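Bloodstream-form STIB900 trypomastigotes grown in HMI-18 + 15% HIFCS at 37 °C, 5% CO2. Seeded at 2 × 10^5/mL onto drug dilutions (top 30 µg/mL) for 72 h. Alamar Blue read 5-6 h later by fluorescence (ex/em 530/585 nm). ED50 by curve fitting.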

The test system of another assay is KB. Description: Cytotoxicity against KB cell line. Type of assay: functional. Conditions: Homo sapiens, read-out: TD50 (the source's name).
The subject of the next assay is Trypanosoma cruzi. Description: Antitrypanosomal activity against Trypanosoma cruzi trypomastigotes in CD1 mouse macrophage. Conditions: read-out: ED50 (the source's name). Type of assay: functional. The gist of the method:
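Starch-induced CD1 peritoneal macrophages plated at 4 × 10^5/mL, infected after 24 h with T. cruzi Tulahuan LAC-Z trypomastigotes. 24 h later, drug exposure for 3 days. ED50 by curve fitting.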

Assay [2] deals with Plasmodium falciparum. The experiment in a line: Antimalarial activity against Plasmodium falciparum K1. Type of assay: functional, organism-based. Conditions: read-out: ED50 (the source's name).
Assay [3] relates to Plasmodium falciparum. The experiment in a line: Antimalarial activity against Plasmodium falciparum 3D7. Type of assay: functional, organism-based. Conditions: read-out: ED50 (the source's name). The gist of the method:
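Synchronized ring-stage 3D7 culture at 1% parasitemia in RPMI 1640, 5% hematocrit, 37 °C, 5% CO2. Top final drug concentration 30 µg/mL. After 24 h, (3H)-hypoxanthine added (0.2 µCi/well), then 48 h further incubation. Plates freeze/thawed and harvested, and hypoxanthine uptake counted. ED50 by curve fitting.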

A further assay has as its system Leishmania donovani. Description: Antileishmanial activity against Leishmania donovani amastigotes in CD1 mouse macrophage. Type of assay: functional, organism-based. The conditions noted are these: read-out: ED50 (the source's name). The gist of the method:
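Peritoneal macrophages from starch-induced CD1 mice, kept 24 h in RPMI1640 + 10% HIFCS at 37 °C, 5% CO2. Infected with L. donovani MHOM/ET/67/L82 amastigotes from hamster spleen at 5 parasites:1 macrophage. After 24 h, drug exposure for 5 days, overlay replaced day 3. Top concentration 30 µg/mL, quadruplicate. Slides methanol-fixed, Giemsa-stained, counted microscopically. ED50 by curve fitting.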

The results in this text go back to ChEMBL document CHEMBL1137377, “Evaluation of azasterols as anti-parasitics” (J Med Chem, 2006).

Regarding `COC(=O)CNC(=O)[C@@H](C)[C@H]1CC[C@H]2C3CC=C4C[C@@H](OC(C)=O)CC[C@]4(C)[C@H]3CC[C@]12C` (stereo partly specified), the EC50 is 24 µM in assay [1]; 42.2 µM in the assay on Trypanosoma cruzi; 9.6 µM with Plasmodium falciparum [2]; 60 µM in the assay with Plasmodium falciparum [3]; > 65 µM in the assay with Leishmania donovani. Further, in the assay with KB, the CC50 is > 653 µM.

Turning to `COC(=O)CCNC(=O)[C@@H](C)[C@H]1CC[C@H]2C3CC=C4C[C@@H](OC(C)=O)CC[C@]4(C)[C@H]3CC[C@]12C` (stereo partly specified), the EC50 in assay [1] is 6 µM; with Trypanosoma cruzi it was 3.46 µM; in the assay on Plasmodium falciparum [2], 19.1 µM; in the assay with Plasmodium falciparum [3], 17.4 µM; with Leishmania donovani it was > 63 µM. Also, in the assay with KB, the CC50 turned out to be 597 µM.

Consider `COC(=O)CCCCCCCNC(=O)[C@@H](C)[C@H]1CC[C@H]2C3CC=C4C[C@@H](OC(C)=O)CC[C@]4(C)[C@H]3CC[C@]12C` (stereo partly specified), for which the EC50 was 0.607 µM in assay [1]; > 55 µM in the assay with Trypanosoma cruzi; 2.87 µM in the assay on Plasmodium falciparum [2]; 21.5 µM with Plasmodium falciparum [3]; > 55 µM with Leishmania donovani. Besides, the CC50 in the assay on KB was > 552 µM.

As for `COC(=O)CCCCCCNC(=O)[C@@H](C)[C@H]1CC[C@H]2C3CC=C4C[C@@H](OC(C)=O)CC[C@]4(C)[C@H]3CC[C@]12C` (stereo partly specified), the EC50 in assay [1] was 7.91 µM; in the assay on Trypanosoma cruzi, 10.8 µM; in the assay on Plasmodium falciparum [2], 1.26 µM; in the assay on Plasmodium falciparum [3] it was 14.4 µM; in the assay on Leishmania donovani it was > 57 µM. Also, the CC50 with KB was > 566 µM.

As to `COC(=O)CCCNC(=O)[C@@H](C)[C@H]1CC[C@H]2C3CC=C4C[C@@H](OC(C)=O)CC[C@]4(C)[C@H]3CC[C@]12C` (stereo partly specified), the EC50 is 9.15 µM in assay [1]; 4.7 µM with Trypanosoma cruzi; 11.6 µM with Plasmodium falciparum [2]; 16.2 µM in the assay on Plasmodium falciparum [3]; > 62 µM in the assay with Leishmania donovani. Also, the CC50 in the assay on KB was > 615 µM.

With `COC(=O)CCCCCNC(=O)[C@@H](C)[C@H]1CC[C@H]2C3CC=C4C[C@@H](OC(C)=O)CC[C@]4(C)[C@H]3CC[C@]12C` (stereo partly specified), the EC50 is 3.45 µM in assay [1]; 2.54 µM in the assay on Trypanosoma cruzi; 19.8 µM with Plasmodium falciparum [2]; 21.3 µM in the assay on Plasmodium falciparum [3]; > 58 µM with Leishmania donovani. For the same compound, in the assay with KB, the CC50 was > 582 µM.
